Data as given in ChEMBL document CHEMBL3400070, “Determination of the active stereoisomer of the MEP pathway-targeting antimalarial agent MMV008138, and initial structure-activity studies” (Bioorg Med Chem Lett, 2015).
Active and inactive are the calls of the source. The rule behind the calls is not given here.

Key:
Format in all cases: functional
[1] = tested on: Plasmodium falciparum; assay: Antimalarial activity against MRA-150, chloroquine, pyrimethamine, mefloquine-resistant asexual blood stage Plasmodium falciparum Dd2 after 72 hrs by SYBR green assay; conditions: Dd2, 72 h
Summary of the method: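 Dd2 parasites were kept in O-positive human erythrocytes in RPMI 1640 with Albumax I, hypoxanthine and HEPES. Ring-stage cultures (1% hematocrit, 1% parasitemia) were given eight- or ten-point dilutions of 20 to 0.02 μM in 0.1% DMSO for 72 h at 37 °C under low O2. Growth was read by SYBR green, with uninfected-erythrocyte background and normalisation to untreated 0.1% DMSO controls. IC50 came from a four-parameter variable-slope fit, mean of ≥2 independent experiments ± S.D.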

[2] = tested on: Plasmodium falciparum; assay: Antimalarial activity against MRA-150, chloroquine, pyrimethamine, mefloquine-resistant asexual blood stage Plasmodium falciparum Dd2 assessed as rescue at 10 uM after 72 hrs by SYBR green assay in presence of 200 uM IPP
Summary of the method: (§1)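 Single-concentration test (10 or 20 μM) run with or without 200 μM IPP on ring-stage Dd2 cultures (1% hematocrit, 1% parasitemia) in human erythrocytes. Incubation was 72 h at 37 °C under reduced O2. Growth was read by SYBR green, with background from uninfected erythrocytes and normalisation to untreated DMSO vehicle controls.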

[3] = tested on: Plasmodium falciparum; assay: Antimalarial activity against MRA-150, chloroquine, pyrimethamine, mefloquine-resistant asexual blood stage Plasmodium falciparum Dd2 assessed as rescue at 5 uM after 72 hrs by SYBR green assay in presence of 200 uM IPP
[4] = tested on: Escherichia coli; assay: Antibacterial activity against Escherichia coli BL21(DE3) after 18 hrs by cell density meter
Summary of the method: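 Overnight culture (37 °C, 200 rpm) diluted 100-fold into LB, grown to OD600 ~0.6, then diluted 10,000-fold; mixed 1:1 with compound prediluted in LB at 500, 250 and 125 μM; 5% DMSO final. Incubated 18 h, 37 °C, 200 rpm; growth normalized to untreated inoculum and compared with 5% DMSO vehicle; controls fosmidomycin 100 μM, uninoculated medium; three independent experiments.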

[5] = tested on: Plasmodium falciparum; assay: Antimalarial activity against MRA-150, chloroquine, pyrimethamine, mefloquine-resistant asexual blood stage Plasmodium falciparum Dd2 assessed as rescue after 72 hrs by SYBR green assay in presence of 200 uM IPP; conditions: Dd2, 72 h
Summary of the method: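 Ring-stage Dd2 cultures (1% hematocrit, 1% parasitemia, human erythrocytes) were grown with 200 μM IPP and a 10 to 0.02 μM serial dilution for 72 h at 37 °C under reduced O2. Growth was read by SYBR green and normalised to untreated 0.1% DMSO controls. Data are the mean ± S.D. of two or more independent experiments.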

[6] = tested on: Plasmodium falciparum; assay: Antimalarial activity against MRA-150, chloroquine, pyrimethamine, mefloquine-resistant asexual blood stage Plasmodium falciparum Dd2 assessed as rescue at 2.5 uM after 72 hrs by SYBR green assay in presence of 200 uM IPP
[7] = tested on: Plasmodium falciparum; assay: Antimalarial activity against MRA-150, chloroquine, pyrimethamine, mefloquine-resistant asexual blood stage Plasmodium falciparum Dd2 assessed as rescue at 20 uM after 72 hrs by SYBR green assay in presence of 200 uM IPP; summary of the method: as §1
[8] = tested on: Plasmodium falciparum; assay: Antimalarial activity against MRA-150, chloroquine, pyrimethamine, mefloquine-resistant asexual blood stage Plasmodium falciparum Dd2 at 10000 nM after 72 hrs by SYBR green assay; conditions: Dd2, 72 h, read-out: GI; summary of the method: as §1
[9] = tested on: Plasmodium falciparum; assay: Antimalarial activity against MRA-150, chloroquine, pyrimethamine, mefloquine-resistant asexual blood stage Plasmodium falciparum Dd2 at 20000 nM after 72 hrs by SYBR green assay; conditions: Dd2, 72 h, read-out: GI; summary of the method: as §1

O=C(O)[C@@H]1Cc2c([nH]c3ccccc23)[C@H](c2ccc(F)cc2F)N1
IC50 [1]: > 20 µM

CNNC(=O)[C@@H]1Cc2c([nH]c3ccccc23)[C@@H](c2ccc(Cl)cc2Cl)N1
IC50 [1]: 1.94 µM | Activity [2]: 80%

O=C(O)[C@@H]1Cc2c([nH]c3ccccc23)[C@H](c2ccccc2)N1
IC50 [1]: > 10 µM

CNC(=O)[C@@H]1Cc2c([nH]c3ccccc23)[C@@H](c2ccc(C(F)(F)F)cc2C(F)(F)F)N1
IC50 [1]: > 10 µM

O=C(O)[C@@H]1Cc2c([nH]c3ccccc23)[C@@H](c2ccc(F)cc2F)N1
IC50 [1]: 0.78 µM | Activity [3]: 100% | Activity [4]: inactive | IC50 [5]: > 10 µM

Cc1cc(Cl)ccc1[C@H]1N[C@H](C(=O)O)Cc2c1[nH]c1ccccc21
Activity [6]: 100% | IC50 [1]: 0.7 µM | Activity [4]: inactive | IC50 [5]: > 10 µM

O=C(O)[C@H]1Cc2c([nH]c3ccccc23)[C@@H](c2ccc(Cl)cc2Cl)N1
IC50 [1]: 3 µM | Activity [2]: 60%

O=C(O)[C@@H]1Cc2c([nH]c3ccccc23)[C@@H](c2ccc(Cl)cc2Cl)N1
Activity [6]: 100% | IC50 [1]: 0.25 µM | Activity [4]: inactive | IC50 [5]: > 10 µM

COC(=O)[C@@H]1Cc2c([nH]c3ccccc23)[C@@H](c2ccc(Cl)cc2Cl)N1
IC50 [1]: 6.8 µM | Activity [7]: 20%

Cc1ccc([C@@H]2N[C@H](C(=O)O)Cc3c2[nH]c2ccccc32)c(C)c1
IC50 [1]: > 10 µM

O=C(O)[C@H]1Cc2c([nH]c3ccccc23)[C@H](c2ccc(Cl)cc2Cl)N1
IC50 [1]: > 10 µM

Clc1ccc(C2NCCc3c2[nH]c2ccccc32)c(Cl)c1 (racemic)
IC50 [1]: 10 µM

O=C(O)[C@@H]1Cc2c([nH]c3ccccc23)[C@@H](c2ccccc2Cl)N1
IC50 [1]: 3.28 µM | Activity [2]: 60%

CC(C)NC(=O)[C@@H]1Cc2c([nH]c3ccccc23)[C@@H](c2ccc(Cl)cc2Cl)N1
inhibition of growth at 10 µM [8]: 50%

O=C(O)[C@@H]1Cc2c([nH]c3ccccc23)[C@@H](c2ccccc2)N1
IC50 [1]: > 10 µM

CNC(=O)[C@@H]1Cc2c([nH]c3ccccc23)[C@@H](c2ccc(F)cc2F)N1
Activity [6]: 100% | IC50 [1]: 1.2 µM | Activity [4]: inactive

CNC(=O)[C@@H]1Cc2c([nH]c3ccccc23)[C@@H](c2ccc(C)cc2C)N1
inhibition of growth at 10 µM [8]: 70%

O=C(O)C1Cc2c([nH]c3ccccc23)C(c2ccc(Cl)cc2Cl)N1 (stereo not given)
Activity [6]: 100% | IC50 [1]: 0.21 µM

CN1CC(=O)N2[C@H](c3ccc4c(c3)OCO4)c3[nH]c4ccccc4c3C[C@@H]2C1=O [TADALAFIL]
IC50 [1]: > 20 µM

O=CN(O)CCCP(=O)(O)O [FOSMIDOMYCIN]
Activity [2]: 100%

CNC(=O)[C@@H]1Cc2c([nH]c3ccccc23)[C@@H](c2ccc(Cl)cc2Cl)N1
Activity [6]: 100% | IC50 [1]: 0.19 µM | Activity [4]: inactive | IC50 [5]: > 10 µM

O=C(O)[C@@H]1Cc2c([nH]c3ccccc23)[C@@H](c2ccc(C(F)(F)F)cc2C(F)(F)F)N1
IC50 [1]: > 10 µM

COC(=O)[C@@H]1Cc2c([nH]c3ccccc23)[C@@H](c2ccccc2)N1
inhibition of growth at 20 µM [9]: 20%

Cc1ccc([C@H]2N[C@H](C(=O)O)Cc3c2[nH]c2ccccc32)c(Cl)c1
Activity [6]: 100% | IC50 [1]: 0.41 µM | Activity [4]: inactive | IC50 [5]: > 10 µM

O=C(O)[C@@H]1Cc2c([nH]c3ccccc23)[C@H](c2ccc(Cl)cc2Cl)N1
IC50 [1]: > 10 µM

NC(=O)[C@@H]1Cc2c([nH]c3ccccc23)[C@@H](c2ccc(Cl)cc2Cl)N1
IC50 [1]: 1.2 µM | Activity [2]: 50%

O=C(O)[C@@H]1Cc2c([nH]c3ccccc23)[C@@H](c2ccc(Cl)cc2)N1
IC50 [1]: 1.17 µM | Activity [2]: 50%

COC(=O)[C@H]1Cc2c([nH]c3ccccc23)[C@H](c2ccc(Cl)cc2Cl)N1
IC50 [1]: 7.7 µM | Activity [7]: 0%

Cc1ccc([C@H]2N[C@H](C(=O)O)Cc3c2[nH]c2ccccc32)c(C)c1
inhibition of growth at 10 µM [8]: 70%

Cc1ccc([C@@H]2N[C@H](C(=O)O)Cc3c2[nH]c2ccccc32)c(Cl)c1
IC50 [1]: > 10 µM

O=C(NC1CCCCC1)[C@@H]1Cc2c([nH]c3ccccc23)[C@@H](c2ccc(Cl)cc2Cl)N1
IC50 [1]: 2.83 µM | Activity [2]: 0%

CCCCNC(=O)[C@@H]1Cc2c([nH]c3ccccc23)[C@@H](c2ccc(Cl)cc2Cl)N1
inhibition of growth at 10 µM [8]: 80%

COc1ccc([C@H]2N[C@H](C(=O)O)Cc3c2[nH]c2ccccc32)cc1OC
IC50 [1]: > 20 µM

COc1ccc([C@H]2N[C@H](C(=O)O)Cc3c2[nH]c2ccccc32)c(OC)c1
IC50 [1]: > 20 µM

CNC(=O)[C@@H]1Cc2c([nH]c3ccccc23)[C@@H](c2ccc(C)cc2Cl)N1
Activity [6]: 100% | IC50 [1]: 0.34 µM | Activity [4]: inactive

CNC(=O)[C@@H]1Cc2c([nH]c3ccccc23)[C@@H](c2ccc(Cl)cc2C)N1
IC50 [1]: 1.85 µM | Activity [2]: 50%
